# Screening results as filed in PubChem.
# LYP act: LYP phosphatase activators, primary screen, biochemical, DiFMUP fluorescence, 2 µM | Tyrosine-protein phosphatase non-receptor type 22 (Homo sapiens), Q9Y2R2 | recombinant LYP; 0 = plate median, 100 = signal doubled | activation, % at 2 µM | 96,000 tested, 0.11% active;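 active = activation at 2 µM above a set limit, the mean plus 5 SD, cut at about 37% in these data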
# Plk1 PBD FP: Plk1 polo box domain binding inhibitors, primary screen, biochemical, fluorescence polarization; inhibition, %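 (tested at about 20 µM)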; AID 693, 2007; Serine/threonine-protein kinase PLK1 (Homo sapiens), P53350; 97,000 tested, 0.13% active; Plk1 PBD phosphopeptide binding; in the data active = inhibition above about 34%, passing the limit was not always enough
# EphB4 antag: EphB4-ephrin-B2 interaction antagonists, primary screen, biochemical, TNYL-RAW peptide probe, fluorescence polarization; Ephrin type-B receptor 4 (Homo sapiens), P54760; inhibition, % at 7 µM; 97,000 tested, 0.15% active; EphB4 LBD / TNYL-RAW-Alexa532 peptide; AID 720, 2007;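 active = inhibition above the screen-wide mean inhibition plus 3 SD, cut at about 15% in these data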;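 note: 0% = DMSO wells and 100% = excess unlabeled TNYL-RAW peptide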
# PLK1 inh: human PLK1 kinase inhibitors, primary screen, biochemical, TR-FRET | Serine/threonine-protein kinase PLK1 (Homo sapiens), P53350 | recombinant PLK1 kinase, TR-FRET peptide phosphorylation | inhibition, % at 10 µM | 97,000 tested, 0.53% active;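 active = inhibition of 50% or more in the single-concentration screen; inactive = inhibition below 50%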;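 note: 0% = DMSO max control and 100% = H-89 dihydrochloride min control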
# Rev-RRE block: HIV-1 Rev-RRE binding inhibitors, primary screen, biochemical, FRET, protein-RNA interaction; 97,000 tested, 0.79% active; P05866; Rev peptide-RRE RNA binding; inhibition, % at 8 µM;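 active = inhibition above the screen-wide mean plus 3 SD, cut at about 35% in these data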;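 note: 0% = median DMSO wells and 100% = median Neomycin B control wells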
# Target sequence (P05866 whole entry, looked up): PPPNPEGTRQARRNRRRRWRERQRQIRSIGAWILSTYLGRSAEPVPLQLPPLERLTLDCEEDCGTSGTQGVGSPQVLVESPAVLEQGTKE
#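 Assay system: Rev peptide and RRE RNA, both fluorescently labelled; times: 5 min preincubation and 15 min binding, 25 °C; detection: FRET, ex 480 nm, em 540 and 671 nm; read-out basis: % inhibition from 671/540 nm acceptor-to-donor ratio, scaled between controls; benchmarks: DMSO low control, neomycin B high control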
# PTPN22 inh 2: PTPN22 phosphatase inhibitors, primary screen, biochemical, DiFMUP fluorescence, 2 µM. inhibition, % at 2 µM. Tyrosine-protein phosphatase non-receptor type 22 (Homo sapiens), Q9Y2R2. 96,000 tested, 0.21% active. recombinant LYP catalytic domain;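 active = inhibition at 2 µM at or above a set limit, the screen mean plus 3 SD, cut at about 24% in these data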;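 note: 0% = DMSO with enzyme and 100% = enzyme fully blocked by orthovanadate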
# * hit, by the source's call; x = no result given; [ ] = remark or other dose. The list is not random: actives were taken first. Their share in the collection is about 2%.
SMILES,LYP act,Plk1 PBD FP,EphB4 antag,PLK1 inh,Rev-RRE block,PTPN22 inh 2
CCSC1=N/C(=C\c2ccc(-c3ccccc3[N+](=O)[O-])o2)C(=O)S1,-1,-12,3,-8,54*,6
Cc1nc2ccc(Cl)cc2nc(C)/c1=N\O,-5,-13,12,-5,13,4
N=c1n(CCN2CCCCC2)c2ccccc2n1CC(O)c1cccc(Br)c1 (stereo not given),-8,-27,6,11,3,11
Cc1ccc(NC(=O)c2sc3nc4c(c(-c5ccco5)c3c2N)CCC4)cc1,4,5,1,-17,18,-2
Cc1ccc(S(=O)(=O)CNC(=O)c2ccccc2)cc1,-10,-6,-6,1,7,8
N#C/C(=C/c1ccc(N2CCOCC2)o1)c1ccc(Br)cc1,3,-171,-11,-16,123*[fluorescence artefact?],-2
CCOc1ccc(Br)cc1C1C(C(=O)OC)=C(N)Oc2cc(N(C)C)ccc21 (stereo not given),0,-2,0,-5,38*,2
C=CCn1c(SCC(=O)Nc2nc(C)cs2)nnc1C(CO)NC(=O)c1ccccc1 (stereo not given),-4,10,-3,-11,7,3
Cc1cccc2cc3c(N)c(C(=O)N4CCOCC4)sc3nc12,-2,4,-3,-3,50*,1
CCOC(=O)C1=C(CSc2nc3c(cc2C#N)CN(C)CC3)OC(N)=C(C#N)C1c1ccc(F)cc1 (stereo not given),4,-42,1,6,57*,-5
CC(=O)[C@@H]1[C@@H]2C(=O)N(Cc3ccccc3)C(=O)[C@@H]2C2c3ccccc3C=CN21 (stereo not given in full),-11,-28,-7,-9,64*,8
CCOC(=O)CC(=O)CSc1nc2ccc(C)cc2cc1C#N,-10,-6,11,-7,94*[fluorescence artefact?],8
Cc1noc(C)c1S(=O)(=O)N1CCCC(C(=O)NC2CCCCC2)C1 (stereo not given),9,-3,3,4,-2,-5
COC(=O)c1sccc1NC(=O)c1ccc(Cl)s1,2,-7,-7,-8,4,-2
N#C/C(=C/c1ccc(N2CCOCC2)o1)c1nc2ccccc2[nH]1,1,-234,-6,-98,136*[fluorescence artefact?],-1
O=C1NC(=O)C(CC(=O)N(c2ccccc2)C2(C(=O)NC3CCCC3)CCCCC2)N1 (stereo not given),-10,1,3,-8,-2,12
CC(C)(C)c1cc(NCCCn2ccnc2)n2ncc(-c3ccc(Cl)cc3)c2n1,-36,14,9,-14,5,38*
Cc1onc(-c2c(F)cccc2Cl)c1C(=O)N1CCc2ccccc2C1,22,24,-11,-26,1,-23
COc1ccc(C(CNC(=O)Cc2cc(OC)c(OC)c(OC)c2)N2CCCC2)cc1 (stereo not given),-14,-26,-2,-2,2,12
CCc1ccc(OCCNC(=O)c2cc(SC)ccc2Cl)cc1,-14,-7,1,-9,13,14
O=C(NCCN1C(=O)C2C3C=CC(C3)C2C1=O)Nc1ccccc1 (stereo not given),x,11,3,67*,8,x
Cc1cc(-c2ccccc2)n2ncc(C#N)c2n1,x,24,1,54*,4,x
CC(C)NC(=O)CN(C)S(=O)(=O)c1ccc(F)cc1,-12,24,-2,-7,5,10
CCN(CC)c1ccc(/C=C(/C#N)c2nc3ccc(C)cc3[nH]2)c(OC(C)C)c1,-6,-192,-1,-67,138*[fluorescence artefact?],10
CC(C)CNc1nnnc2c1sc1nc(N3CCOCC3)c3c(c12)CC(C)(C)SC3,-21,26,1,-11,4,25*
O=C(NNC(=O)c1cc2cc3ccccc3nc2s1)c1cccc(Cl)c1,-25,10,-7,-23,-17,27*
CCOC(=O)c1c(NC(=O)CSc2nnc(C)s2)sc2c1CCN(C)C2,-6,0,-3,2,40*,2
